Screening results: PubChem BioAssay, Broad Institute
This is one part of a sample in which hits are shown more often than they occur.
INS-1E ATP HTS: protection of INS-1E cells from cytokine death, primary screen, ATP luminescence, single point. hit rate 0.1% among 20,000. INS-1E cytokine-induced death, 48 h; normalised: neutral wells 0, positive control 100. AID 488910, 2010. protection from cytokine-induced ATP loss, % at 10 µM;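 active means mean replicate protection from cytokine-induced ATP loss at least 50% and at least 75% of replicates each reaching 50%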
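assay system = INS-1E rat insulinoma cells | amount = 8000 cells per well | medium = phenol-red-free RPMI with 5% fetal bovine serum | doses = one compound concentration, pin transfer | timing = 48 h cytokine plus compound treatment, 10 min reagent incubation | also added = IL-1β, TNF-α and IFN-γ cytokine mix | signal = CellTiter-Glo luminescence measuring cellular ATP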
A1 apoptosis 2: A1 inhibitors via caspase activation, primary screen, cell-based, luminescence, HTS, two replicates; MEF A1-2A-BIM cells, caspase-Glo luminescence, 3 h; percent of clofoctol response, DMSO zero; 24,000 tested, under 10 active; AID 2465, 2010; caspase activation, % (test concentration not listed); in the data active means caspase activation above about 5.9%
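System: mouse embryonic fibroblasts co-expressing A1 and BIM (A1-2A-BIM), primed for A1 dependence; amount: 2500 cells/well; doses: 50 nL pinned compound; schedule: cells settled overnight, compound exposure 3 h at 37 °C, 5% CO2; detection: Caspase-Glo 3/7 luminescence, 1 h at room temperature; read-out: Caspase-3/7 activation, seen as rise in luminescence signal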
T cruzi intra: inhibitors of intracellular Trypanosoma cruzi, primary screen, cell-based, plate reader, single point, set 2; hit rate 4.9% among 22,000; activity score (inhibition), % at 5.01 µM; intracellular Trypanosoma cruzi in host cells; in the data active means activity score above about 55%;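 further: parasites and compound incubated about four days before reading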
Hits are given with their value.

CCOc1cccc(/C=N/NC(=O)c2ccc(C(=O)NO)cc2)c1OCC was read as A1 apoptosis 2 inactive.
Cc1noc(C)c1S(=O)(=O)Nc1ccc2c(c1)CC(=O)N([C@H](C)CO)C[C@H](C)[C@H](CN(C)Cc1ccc(C(=O)Nc3ccccc3N)cc1)O2 was read as INS-1E ATP HTS inactive and T cruzi intra 75.5.
For O=C1O[C@@H](c2ccccc2)[C@@H](c2ccccc2)N2[C@@H](c3ccccc3OCCO)[C@]3(C(=O)Nc4ccccc43)[C@@H](C(=O)Nc3nc4ccccc4s3)[C@H]12 the results were A1 apoptosis 2 inactive.
C[C@@H]1CCCCO[C@@H](CN(C)C(=O)C2CCCCC2)[C@@H](C)CN([C@H](C)CO)C(=O)c2cc(NC(=O)Nc3ccc(C(F)(F)F)cc3)ccc2O1 was read as INS-1E ATP HTS inactive and T cruzi intra 77.
`C[C@@H]1CN([C@@H](C)CO)C(=O)c2cccc(NC(=O)Nc3ccc(C(F)(F)F)cc3)c2O[C@@H]1CN(C)Cc1ccc2c(c1)OCO2` gave INS-1E ATP HTS inactive, A1 apoptosis 2 inactive and T cruzi intra 61.
`C[C@@H]1CN([C@H](C)CO)C(=O)c2cccc(NC(=O)c3ccc(-c4nccs4)cc3)c2O[C@H]1CN(C)Cc1ccccc1` gave INS-1E ATP HTS inactive, A1 apoptosis 2 inactive and T cruzi intra inactive.
C[C@@H]1CN([C@H](C)CO)C(=O)c2cccc(NC(=O)Nc3cccc4ccccc34)c2O[C@H]1CN(C)C(=O)NC1CCCCC1 was read as INS-1E ATP HTS inactive, A1 apoptosis 2 inactive and T cruzi intra inactive.
CCCCN(CCCC)c1ccc(/C=N/NC(=O)CCCCCCC(=O)Nc2ccccc2O)cc1 was read as INS-1E ATP HTS inactive and T cruzi intra inactive.
Screening C[C@@H]1CN([C@H](C)CO)C(=O)c2cccc(NC(=O)Nc3ccc(C(F)(F)F)cc3)c2O[C@H]1CN(C)Cc1ccc(Cl)c(Cl)c1 returned INS-1E ATP HTS inactive and T cruzi intra 87.
C[C@H](CO)N1C[C@H](C)[C@@H](CN(C)Cc2ccc(C(=O)Nc3ccccc3N)cc2)Oc2c(NS(=O)(=O)c3ccc(Cl)cc3)cccc2C1=O was read as INS-1E ATP HTS inactive and T cruzi intra inactive.
For Cc1ccc(S(=O)(=O)Nc2ccc3c(c2)C(=O)N([C@@H](C)CO)C[C@@H](C)[C@@H](CN(C)Cc2ccc(Cl)c(Cl)c2)O3)cc1 the results were INS-1E ATP HTS inactive and T cruzi intra 63.9.
For COC(=O)[C@]1(Cc2ccccc2N=[N+]=[N-])N=C(c2ccc(OCCCO)cc2)O[C@@H]1c1ccccc1N=[N+]=[N-] the results were A1 apoptosis 2 inactive.
Screening COC(=O)[C@@]1(Cc2ccccc2N=[N+]=[N-])N=C(c2ccc(OCCCO)cc2)O[C@H]1c1ccccc1 returned A1 apoptosis 2 inactive.
For O=C(NO)c1cccc(C(=O)N/N=C/c2ccncc2Br)c1 the results were INS-1E ATP HTS inactive, A1 apoptosis 2 inactive and T cruzi intra inactive.
Screening C[C@@H]1CN([C@H](C)CO)C(=O)c2cc(NC(=O)Nc3ccc(F)cc3)ccc2O[C@@H](C)CCCCO[C@H]1CN(C)C(=O)Nc1ccc(C(F)(F)F)cc1 returned A1 apoptosis 2 inactive.
`C[C@H]1CN([C@@H](C)CO)C(=O)Cc2cc(NC(=O)Nc3ccc(C(F)(F)F)cc3)ccc2O[C@@H]1CN(C)S(=O)(=O)c1ccccc1` gave INS-1E ATP HTS inactive, A1 apoptosis 2 inactive and T cruzi intra inactive.
`C[C@H]1CN([C@@H](C)CO)C(=O)c2cc(NS(=O)(=O)c3ccccc3)ccc2O[C@@H]1CN(C)Cc1ccc(Cl)c(Cl)c1` gave INS-1E ATP HTS inactive and T cruzi intra 61.6.
C[C@H](CO)N1C[C@H](C)[C@@H](CN(C)Cc2ccc(C(=O)Nc3ccccc3N)cc2)Oc2c(NC(=O)Nc3ccc(F)cc3)cccc2C1=O was read as INS-1E ATP HTS inactive and T cruzi intra inactive.
For O=C(NO)c1ccc(C(=O)N/N=C/c2ccoc2)cc1 the results were INS-1E ATP HTS inactive, A1 apoptosis 2 inactive and T cruzi intra inactive.
`C[C@@H]1CN([C@H](C)CO)C(=O)c2cccc(NS(=O)(=O)c3ccc(Cl)cc3)c2O[C@@H]1CN(C)C(=O)Nc1ccc(C(F)(F)F)cc1` gave INS-1E ATP HTS inactive, A1 apoptosis 2 inactive and T cruzi intra inactive.
CC1=C(C/C=N/NC(=O)CCCCCC(=O)O)C(C)(C)CCC1 was read as INS-1E ATP HTS inactive and T cruzi intra inactive.
Screening C[C@@H]1CN([C@@H](C)CO)C(=O)Cc2cc(NS(=O)(=O)c3ccc(Cl)cc3)ccc2O[C@H]1CN(C)Cc1ccccc1 returned A1 apoptosis 2 inactive.
`COc1ccc(CN(C)C[C@@H]2Oc3c(NC(=O)c4ccncc4)cccc3C(=O)N([C@@H](C)CO)C[C@H]2C)cc1` gave INS-1E ATP HTS inactive, A1 apoptosis 2 inactive and T cruzi intra 78.5.
Screening Cc1ccc(/C=N/NC(=O)CCCCC(=O)NO)o1 returned INS-1E ATP HTS inactive, A1 apoptosis 2 inactive and T cruzi intra inactive.
Cc1noc(C)c1S(=O)(=O)Nc1ccc2c(c1)C(=O)N([C@@H](C)CO)C[C@@H](C)[C@@H](CN(C)Cc1ccc(C(=O)Nc3ccccc3N)cc1)O2 was read as INS-1E ATP HTS inactive, A1 apoptosis 2 inactive and T cruzi intra inactive.
For C[C@H]1CN([C@@H](C)CO)C(=O)c2cccc(NC(=O)c3nc4ccccc4s3)c2O[C@@H]1CN(C)C(=O)Nc1ccc(C(F)(F)F)cc1 the results were INS-1E ATP HTS inactive and T cruzi intra 74.
For Cc1noc(C)c1S(=O)(=O)Nc1ccc2c(c1)C(=O)N([C@H](C)CO)C[C@@H](C)[C@@H](CN(C)Cc1ccc(Cl)c(Cl)c1)O2 the results were INS-1E ATP HTS inactive and T cruzi intra inactive.
Screening C[C@H]1CN([C@@H](C)CO)C(=O)Cc2cc(NC(=O)Nc3ccc(C(F)(F)F)cc3)ccc2O[C@H]1CN(C)Cc1ccccc1 returned INS-1E ATP HTS inactive and T cruzi intra 70.
`COc1cc(/C=C/C=N/NC(=O)c2ccccn2)ccc1O` gave INS-1E ATP HTS inactive and T cruzi intra inactive.
`O=C(CCCCCC(=O)N/N=C/c1ccc(F)cc1)NO` gave A1 apoptosis 2 inactive.
Screening C[C@H](CO)N1C[C@H](C)[C@@H](CN(C)CC2CCCCC2)Oc2ccc(NS(=O)(=O)c3ccc(Cl)cc3)cc2CC1=O returned A1 apoptosis 2 inactive.
Cc1ccc(S(=O)(=O)Nc2ccc3c(c2)CC(=O)N([C@@H](C)CO)C[C@H](C)[C@H](CN(C)Cc2ccc(Oc4ccccc4)cc2)O3)cc1 was read as INS-1E ATP HTS inactive and T cruzi intra inactive.
Screening C[C@@H]1CN([C@@H](C)CO)C(=O)c2cccc(NC(=O)c3nc4ccccc4s3)c2O[C@H]1CN(C)C(=O)Nc1ccc(C(F)(F)F)cc1 returned INS-1E ATP HTS inactive, A1 apoptosis 2 inactive and T cruzi intra 84.
For O=C(O)CCCCCCC(=O)N/N=C/c1cc(Br)ccc1O the results were INS-1E ATP HTS inactive, A1 apoptosis 2 inactive and T cruzi intra inactive.
C[C@H]1CN([C@@H](C)CO)C(=O)Cc2cc(NS(=O)(=O)c3ccc(Cl)cc3)ccc2O[C@@H]1CN(C)Cc1ccccc1 was read as INS-1E ATP HTS inactive and T cruzi intra 68.6.
Screening C[C@@H]1CCCCO[C@@H](CN(C)C(=O)Nc2ccc(C(F)(F)F)cc2)[C@@H](C)CN([C@H](C)CO)C(=O)c2cc(NC(=O)Nc3ccc(F)cc3)ccc2O1 returned INS-1E ATP HTS inactive, A1 apoptosis 2 inactive and T cruzi intra 71.
C[C@H](CO)N1C[C@H](C)[C@H](CN(C)S(=O)(=O)c2ccccc2)Oc2ccc(NC(=O)Nc3ccc(C(F)(F)F)cc3)cc2CC1=O was read as INS-1E ATP HTS inactive and T cruzi intra 77.
